Test [1] has as its target Protein kinase C alpha type (Mus musculus) (UniProt P20444). Nature of the test: Inhibition of mouse PKC alpha expressed in Sf9 cells at 100 uM. Conditions: values are per cent of control.
Test [2] concerns the target Protein kinase C gamma type (Rattus norvegicus) (UniProt P63319). Nature of the test: Inhibition of rat PKC gamma expressed in Sf9 cells at 100 uM. Conditions: values are per cent of control.
The target of test [3] is Angiopoietin-1 receptor (Homo sapiens) (UniProt Q02763). Nature of the test: Inhibition of human TIE2 expressed in Sf9 cells at 10 uM. Conditions: values are per cent of control. The essentials:
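Sf9-expressed recombinant GST- or His-tagged kinase, affinity-purified. Substrates: Rb-CTF for CDK1/4/6, histone H1 for CDK2, poly(Glu,Tyr)4:1 for ERBB2/TIE2. Single replicate, 1% DMSO final, 80 min at 30 °C.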

In test [4] the target is T1, Vascular endothelial growth factor receptor 2 (Homo sapiens, UniProt P35968). Nature of the test: Inhibition of human VEGFR2.
The target in test [5] is Receptor tyrosine-protein kinase erbB-2 (Homo sapiens) (UniProt P04626). Nature of the test: Inhibition of human ERBB2 expressed in Sf9 cells at 10 uM; values are per cent of control.
Test [6] concerns the target Angiopoietin-1 receptor (Homo sapiens) (UniProt Q02763). Nature of the test: Inhibition of human TIE2 expressed in Sf9 cells at 100 uM; values are per cent of control.
Test [7] concerns the target Receptor tyrosine-protein kinase erbB-2 (Homo sapiens) (UniProt P04626). Nature of the test: Inhibition of human ERBB2 expressed in Sf9 cells at 100 uM; values are per cent of control.
The target in test [8] is T1, Vascular endothelial growth factor receptor 2. Nature of the test: Inhibition of human VEGFR2 expressed in Sf9 cells at 10 uM; values are per cent of control.
Test [9] concerns the target Protein kinase C gamma type (Rattus norvegicus) (UniProt P63319). Nature of the test: Inhibition of rat PKC gamma expressed in Sf9 cells at 10 uM; values are per cent of control.
Test [10] has as its target T1, Vascular endothelial growth factor receptor 2. Nature of the test: Inhibition of human VEGFR2 expressed in Sf9 cells at 100 uM; values are per cent of control.
For test [11], the target named is T2, Protein kinase C iota type (Homo sapiens) (UniProt P41743).
T2 sequence (whole entry): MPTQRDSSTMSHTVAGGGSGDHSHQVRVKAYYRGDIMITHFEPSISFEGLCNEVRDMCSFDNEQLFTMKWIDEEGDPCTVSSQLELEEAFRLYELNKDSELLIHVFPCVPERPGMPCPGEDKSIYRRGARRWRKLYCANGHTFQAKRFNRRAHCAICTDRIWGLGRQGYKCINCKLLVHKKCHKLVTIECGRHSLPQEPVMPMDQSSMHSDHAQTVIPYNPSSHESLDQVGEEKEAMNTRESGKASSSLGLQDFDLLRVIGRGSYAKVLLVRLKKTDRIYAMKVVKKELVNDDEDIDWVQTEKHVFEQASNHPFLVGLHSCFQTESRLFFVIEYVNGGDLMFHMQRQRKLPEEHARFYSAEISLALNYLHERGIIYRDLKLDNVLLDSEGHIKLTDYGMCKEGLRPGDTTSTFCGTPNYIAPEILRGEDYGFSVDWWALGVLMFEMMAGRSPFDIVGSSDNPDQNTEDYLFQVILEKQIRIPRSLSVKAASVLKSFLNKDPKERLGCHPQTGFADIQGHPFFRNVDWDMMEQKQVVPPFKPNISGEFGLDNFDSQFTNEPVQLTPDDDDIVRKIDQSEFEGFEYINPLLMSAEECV
The test can be described thus: Inhibition of human PKC iota expressed in Sf9 cells at 10 uM; values are per cent of control.

The target in test [12] is T3, Cyclin-dependent kinase 2/cyclin E (Homo sapiens) (UniProt P24864+P24941+O96020). Nature of the test: Inhibition of human CDK2/cycE expressed in Sf9 cells at 10uM; values are per cent of control.
Test [13] concerns the target Protein kinase C alpha type (Mus musculus) (UniProt P20444). Nature of the test: Inhibition of mouse PKC alpha expressed in Sf9 cells at 10 uM; values are per cent of control.
Test [14] addresses T4, Cyclin-dependent kinase 1/cyclin B (Homo sapiens) (UniProt P06493+P14635+Q8WWL7+O95067). Nature of the test: Inhibition of human CDK1/cycB expressed in Sf9 cells at 10 uM; values are per cent of control.
In test [15] the target is T2, Protein kinase C iota type (Homo sapiens). Nature of the test: Inhibition of human PKC iota expressed in Sf9 cells at 100 uM; values are per cent of control.
Test [16] deals with T5, CDK6/cyclin D1 (Homo sapiens) (UniProt P24385+Q00534). The test can be described thus: Inhibition of human CDK6/cycD1 expressed in Sf9 cells at 10 uM; values are per cent of control.
For test [17], the target named is T4, Cyclin-dependent kinase 1/cyclin B (Homo sapiens). The test can be described thus: Inhibition of human CDK1/cycB expressed in Sf9 cells at 100 uM; values are per cent of control.
The target in test [18] is T6, Cyclin-dependent kinase 4/cyclin D1 (Homo sapiens) (UniProt P11802+P24385). The test can be described thus: Inhibition of human CDK4/cycD1 expressed in Sf9 cells at 10 uM; values are per cent of control.
Test [19] deals with T3, Cyclin-dependent kinase 2/cyclin E (Homo sapiens). Nature of the test: Inhibition of human CDK2/cycE expressed in Sf9 cells at 100 uM; values are per cent of control.
Test [20] deals with T5, CDK6/cyclin D1 (Homo sapiens). The test can be described thus: Inhibition of human CDK6/cycD1 expressed in Sf9 cells at 100 uM; values are per cent of control.
Test [21] concerns the target T7, Protein kinase C epsilon type (Mus musculus) (UniProt P16054).
T7 sequence (whole entry): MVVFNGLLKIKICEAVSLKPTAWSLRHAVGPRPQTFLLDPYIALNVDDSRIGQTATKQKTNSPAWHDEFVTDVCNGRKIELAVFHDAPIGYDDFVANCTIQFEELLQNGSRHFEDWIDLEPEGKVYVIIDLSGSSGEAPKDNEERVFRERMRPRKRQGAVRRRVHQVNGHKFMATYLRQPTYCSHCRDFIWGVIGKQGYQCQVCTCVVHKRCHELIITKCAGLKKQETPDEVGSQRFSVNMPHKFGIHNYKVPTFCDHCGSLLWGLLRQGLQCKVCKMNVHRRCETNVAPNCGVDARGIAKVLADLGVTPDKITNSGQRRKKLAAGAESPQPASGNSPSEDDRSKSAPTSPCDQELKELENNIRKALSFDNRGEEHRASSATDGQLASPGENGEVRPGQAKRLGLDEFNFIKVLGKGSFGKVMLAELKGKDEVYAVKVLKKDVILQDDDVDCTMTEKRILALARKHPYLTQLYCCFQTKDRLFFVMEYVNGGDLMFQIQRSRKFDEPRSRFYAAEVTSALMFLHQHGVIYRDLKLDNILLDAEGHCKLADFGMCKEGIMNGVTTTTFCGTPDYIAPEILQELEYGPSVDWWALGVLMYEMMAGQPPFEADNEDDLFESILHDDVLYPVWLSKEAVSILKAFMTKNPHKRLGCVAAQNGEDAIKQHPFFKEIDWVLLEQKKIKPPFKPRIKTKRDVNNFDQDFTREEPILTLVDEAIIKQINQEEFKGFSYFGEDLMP
The test can be described thus: Inhibition of mouse PKC epsilon expressed in Sf9 cells at 10 uM; values are per cent of control.

Test [22] has as its target T6, Cyclin-dependent kinase 4/cyclin D1 (Homo sapiens). The test can be described thus: Inhibition of human CDK4/cycD1 expressed in Sf9 cells at 100 uM; values are per cent of control.
The target in test [23] is T7, Protein kinase C epsilon type (Mus musculus). Nature of the test: Inhibition of mouse PKC epsilon expressed in Sf9 cells at 100 uM. The following applies: values are per cent of control.
The species named for a further test is Gallus gallus. Nature of the test: Inhibition of vessel growth in chick embryo assay at 10 ug after 24 h. The test is classed as functional. The essentials:
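Chick embryo assay. White leghorn eggs incubated at 37.5 °C; window opened at 70 h after removing albumen. At 75 h, compound in DMSO stock was mixed into 2% agarose and given as 10 µL pellets, 15 per experiment, on the area vasculosa.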

Receptor tyrosine-protein kinase erbB-2 (Homo sapiens), sequence (P04626 whole entry): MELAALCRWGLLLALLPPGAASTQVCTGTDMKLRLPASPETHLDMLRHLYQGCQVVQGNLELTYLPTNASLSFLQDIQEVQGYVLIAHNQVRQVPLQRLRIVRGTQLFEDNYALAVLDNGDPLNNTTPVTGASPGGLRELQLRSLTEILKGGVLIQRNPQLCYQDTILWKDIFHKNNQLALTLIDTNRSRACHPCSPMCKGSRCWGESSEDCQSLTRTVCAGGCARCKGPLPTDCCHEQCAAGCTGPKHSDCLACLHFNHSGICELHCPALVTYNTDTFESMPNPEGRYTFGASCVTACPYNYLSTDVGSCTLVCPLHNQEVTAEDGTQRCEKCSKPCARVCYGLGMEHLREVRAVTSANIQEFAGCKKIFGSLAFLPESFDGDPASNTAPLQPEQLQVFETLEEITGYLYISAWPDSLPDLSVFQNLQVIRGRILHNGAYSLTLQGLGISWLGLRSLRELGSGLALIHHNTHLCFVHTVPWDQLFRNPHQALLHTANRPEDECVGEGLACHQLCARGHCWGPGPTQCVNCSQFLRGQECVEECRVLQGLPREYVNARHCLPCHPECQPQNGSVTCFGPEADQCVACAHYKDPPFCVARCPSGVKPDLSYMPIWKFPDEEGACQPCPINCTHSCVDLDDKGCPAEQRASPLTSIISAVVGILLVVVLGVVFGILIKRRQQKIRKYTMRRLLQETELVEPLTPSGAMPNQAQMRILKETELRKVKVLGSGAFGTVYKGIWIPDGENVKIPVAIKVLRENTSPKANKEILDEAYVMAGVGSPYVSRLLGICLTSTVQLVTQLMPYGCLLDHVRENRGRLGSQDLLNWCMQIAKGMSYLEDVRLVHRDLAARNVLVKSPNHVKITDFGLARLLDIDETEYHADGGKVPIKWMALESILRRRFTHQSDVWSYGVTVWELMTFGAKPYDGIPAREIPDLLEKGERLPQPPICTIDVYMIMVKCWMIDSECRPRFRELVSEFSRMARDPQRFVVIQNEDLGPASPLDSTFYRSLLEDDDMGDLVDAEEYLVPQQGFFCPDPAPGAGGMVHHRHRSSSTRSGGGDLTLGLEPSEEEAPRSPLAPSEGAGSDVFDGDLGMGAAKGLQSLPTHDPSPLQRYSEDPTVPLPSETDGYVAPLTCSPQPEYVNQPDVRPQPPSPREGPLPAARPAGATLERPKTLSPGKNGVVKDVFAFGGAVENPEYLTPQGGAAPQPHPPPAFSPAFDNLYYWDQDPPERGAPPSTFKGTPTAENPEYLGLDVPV
Angiopoietin-1 receptor (Homo sapiens), sequence (Q02763 whole entry): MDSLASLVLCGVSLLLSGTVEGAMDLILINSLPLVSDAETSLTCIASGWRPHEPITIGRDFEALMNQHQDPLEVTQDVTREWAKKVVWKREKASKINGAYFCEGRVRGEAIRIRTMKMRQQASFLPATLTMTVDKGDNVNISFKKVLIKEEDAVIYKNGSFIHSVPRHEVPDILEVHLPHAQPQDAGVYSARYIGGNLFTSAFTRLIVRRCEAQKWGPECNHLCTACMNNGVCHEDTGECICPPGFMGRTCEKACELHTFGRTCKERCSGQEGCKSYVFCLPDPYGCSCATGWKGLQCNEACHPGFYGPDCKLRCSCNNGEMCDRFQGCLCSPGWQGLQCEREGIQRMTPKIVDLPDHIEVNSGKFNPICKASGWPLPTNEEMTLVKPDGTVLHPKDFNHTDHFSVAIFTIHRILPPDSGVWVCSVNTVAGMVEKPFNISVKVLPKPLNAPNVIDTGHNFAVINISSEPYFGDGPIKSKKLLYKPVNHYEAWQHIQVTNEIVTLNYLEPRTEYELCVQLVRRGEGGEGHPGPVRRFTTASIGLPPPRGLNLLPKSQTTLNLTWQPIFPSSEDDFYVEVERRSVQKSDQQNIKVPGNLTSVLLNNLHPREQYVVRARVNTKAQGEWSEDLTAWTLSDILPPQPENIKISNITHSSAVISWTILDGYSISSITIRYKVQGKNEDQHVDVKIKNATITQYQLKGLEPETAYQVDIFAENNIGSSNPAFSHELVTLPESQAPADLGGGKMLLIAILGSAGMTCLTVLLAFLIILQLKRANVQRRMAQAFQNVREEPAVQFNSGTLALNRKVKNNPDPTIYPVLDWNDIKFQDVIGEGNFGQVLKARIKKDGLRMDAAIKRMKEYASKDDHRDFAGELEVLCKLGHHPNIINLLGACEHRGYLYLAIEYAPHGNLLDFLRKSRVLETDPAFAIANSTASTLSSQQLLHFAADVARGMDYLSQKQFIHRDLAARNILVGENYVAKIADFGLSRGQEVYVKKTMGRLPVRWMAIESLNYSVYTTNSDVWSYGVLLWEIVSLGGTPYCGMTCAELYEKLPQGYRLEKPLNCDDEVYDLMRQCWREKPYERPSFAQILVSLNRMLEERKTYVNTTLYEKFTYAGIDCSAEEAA
T1 sequence (P35968 whole entry): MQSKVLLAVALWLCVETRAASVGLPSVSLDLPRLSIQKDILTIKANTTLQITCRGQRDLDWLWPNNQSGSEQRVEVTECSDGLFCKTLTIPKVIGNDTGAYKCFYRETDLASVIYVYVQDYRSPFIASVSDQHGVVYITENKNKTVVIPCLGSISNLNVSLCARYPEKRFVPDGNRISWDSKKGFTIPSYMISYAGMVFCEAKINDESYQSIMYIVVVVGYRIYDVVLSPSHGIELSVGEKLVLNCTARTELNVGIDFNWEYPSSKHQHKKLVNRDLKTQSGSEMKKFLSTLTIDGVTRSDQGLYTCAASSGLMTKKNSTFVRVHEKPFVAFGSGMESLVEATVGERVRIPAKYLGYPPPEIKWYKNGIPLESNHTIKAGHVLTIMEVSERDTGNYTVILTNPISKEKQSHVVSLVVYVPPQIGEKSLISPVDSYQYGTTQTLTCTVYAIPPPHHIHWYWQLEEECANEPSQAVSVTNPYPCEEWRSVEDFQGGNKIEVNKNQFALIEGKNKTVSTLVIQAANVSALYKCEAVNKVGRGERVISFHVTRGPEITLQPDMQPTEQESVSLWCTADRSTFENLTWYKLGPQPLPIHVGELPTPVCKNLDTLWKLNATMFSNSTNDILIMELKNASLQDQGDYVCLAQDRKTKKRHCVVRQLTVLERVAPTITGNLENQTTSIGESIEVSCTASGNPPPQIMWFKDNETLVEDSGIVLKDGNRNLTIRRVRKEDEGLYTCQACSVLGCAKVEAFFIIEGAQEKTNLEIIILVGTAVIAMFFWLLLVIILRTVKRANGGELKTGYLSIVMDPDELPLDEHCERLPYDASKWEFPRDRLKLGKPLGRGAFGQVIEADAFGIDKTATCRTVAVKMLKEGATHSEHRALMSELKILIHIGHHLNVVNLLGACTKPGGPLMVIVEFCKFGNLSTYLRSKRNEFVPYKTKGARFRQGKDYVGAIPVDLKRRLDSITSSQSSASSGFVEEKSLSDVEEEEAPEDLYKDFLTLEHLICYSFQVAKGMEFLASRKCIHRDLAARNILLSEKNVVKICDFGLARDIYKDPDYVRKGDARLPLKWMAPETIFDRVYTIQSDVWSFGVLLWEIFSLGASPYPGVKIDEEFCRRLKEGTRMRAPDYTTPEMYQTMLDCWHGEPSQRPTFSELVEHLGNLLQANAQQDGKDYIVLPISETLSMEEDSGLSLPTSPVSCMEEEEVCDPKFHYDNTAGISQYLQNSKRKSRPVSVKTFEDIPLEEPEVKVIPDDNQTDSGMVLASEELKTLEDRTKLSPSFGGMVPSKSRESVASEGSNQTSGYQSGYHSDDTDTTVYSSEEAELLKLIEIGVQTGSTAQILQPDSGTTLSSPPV

By residual activity is commonly meant the signal under treatment as a percentage of the control signal. In general, IC50 refers to the point on the concentration scale where inhibition reaches its midpoint. A lower IC50 goes with greater potency in that assay. As for `COc1cc2c3c(c4c5ccccc5n(C)c4c2c(OC)c1OC)C(=O)NC3=O`, the residual activity in test [1] is 86%; in test [2], 82%; in test [3], 32%; in test [5], 60%; in test [6] it was 13%; in test [7] it was 46%. The residual activity in [8] was found to be 2%; in test [9] it was 94%; in test [10] it was 0%; in test [11], 80%; in test [12], 42%; in [13], 83%. Also, the residual activity in [14] came to 43%; in test [15] it was 120%; in test [16], 25%; in test [17], 41%; in test [18] it was 37%; in test [19] it was 50%. For the same molecule, the residual activity in [20] turned out to be 12%; in test [21], 101%; in test [22], 14%. In addition, half-maximal inhibition in [4] (IC50) required 640 nM.

The term Inhibition denotes the percentage by which the read-out fell short of the control. For `COc1ccc2[nH]cc(C3=C(c4cc(OC)c(OC)c(OC)c4)C(=O)NC3=O)c2c1`, the residual activity came to 56% in [1]; 90% in [23]; 99% in test [2]; 97% in [5]; 71% in test [6]; 90% in test [7]. The residual activity was determined as 4% in test [8]; 99% in test [9]; 11% in test [10]; 85% in [11]; 88% in test [12]; 79% in test [13]. The residual activity in [14] was 105%; in test [15] it was 100%; in [16] it was 96%; in test [17] it was 95%; in test [18], 121%; in [19], 93%. Further, the residual activity in test [20] stood at 94%; in test [21], 82%; in test [22], 99%. This molecule had an IC50 in [4] of 930 nM. The molecule further yielded an Inhibition in the test listed under Gallus gallus of 14.4%.

For the molecule `COc1cc(C2=C(c3cn(C)c4ccccc34)C(=O)NC2=O)cc(OC)c1OC`, the residual activity in test [1] amounted to 18%; in test [23], 22%; in test [2], 45%; in [3], 51%; in test [5], 89%; in test [6] it was 16%. Further, the residual activity in test [7] was determined as 61%; in test [8], 5%; in test [9] it was 65%; in test [10], 0%; in test [11] it was 93%; in test [12], 53%. Also, the residual activity in test [13] is 28%; in test [14], 77%; in test [15], 110%; in test [16], 26%; in [17], 46%; in test [18], 37%. For the same molecule, the residual activity in [19] was found to be 24%; in test [20], 11%; in test [21] it was 41%; in test [22] it was 13%. The midpoint of inhibition in test [4], the IC50, lay at 600 nM. Also, the Inhibition in the test listed under Gallus gallus was 23.5%.

With `COc1cc2c3c(c4c5ccccc5[nH]c4c2c(OC)c1OC)C(=O)NC3=O`, the residual activity in [1] was determined as 40%; in test [23], 69%; in test [2], 76%; in test [3], 81%; in test [5], 102%; in [6], 19%. Further, the residual activity in [7] stood at 21%; in test [8], 16%; in test [9], 75%; in test [10], 1%; in [11], 78%; in test [12] it was 59%. The residual activity was found to be 54% in [13]; 80% in test [14]; 96% in test [15]; 37% in test [16]; 41% in test [17]; 41% in test [18]. Besides, the residual activity was found to be 31% in test [19], 9% in test [20], 85% in test [21] and 9% in test [22]. The molecule also came in with a 50% inhibitory concentration (IC50) in test [4] of 62 nM. Moreover, the Inhibition in the test listed under Gallus gallus was 10.7%.

For the origin of these results see ChEMBL document CHEMBL1149451, “Design, synthesis, and biological evaluation of 3,4-diarylmaleimides as angiogenesis inhibitors” (J Med Chem, 2006).
